Legend:
[1] = Hemolytic activity in human RBC measured after 1 hr by microplate reader method; type: toxicity, cell-based, Erythrocyte; details: human, human red blood cells (erythrocytes)
Summary of the method: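 Human red blood cell lysis was used as the cytotoxicity read-out, expressed as EC50 in µg/mL. The highest concentration tested was 500 µM. Compounds were tested as di-TFA salts.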

Pseudomonas aeruginosa = experiment: Antibacterial activity against Pseudomonas aeruginosa ATCC 27853 incubated for 48 hrs and measured by broth microdilution assay; type: functional
Summary of the method: (§1)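 MICs in µg/mL were measured against the reference strains S. aureus ATCC 9144, B. subtilis 168, E. coli ATCC 25922 and P. aeruginosa ATCC 27853. Compounds were tested as di-TFA salts.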

Escherichia coli = experiment: Antibacterial activity against Escherichia coli ATCC 25922 incubated for 48 hrs and measured by broth microdilution assay; type: functional; summary of the method: as §1
Staphylococcus aureus = experiment: Antibacterial activity against Staphylococcus aureus ATCC 9144 incubated for 48 hrs and measured by broth microdilution assay; type: functional; summary of the method: as §1
Bacillus subtilis = experiment: Antibacterial activity against Bacillus subtilis 168 incubated for 48 hrs and measured by broth microdilution assay; type: functional; summary of the method: as §1

Row | SMILES | EC50 at 1 h [1] | MIC (Pseudomonas aeruginosa) | MIC (Escherichia coli) | MIC (Staphylococcus aureus) | MIC (Bacillus subtilis)
1 | N[C@H]1CC[C@H](N2C(=O)N([C@H]3CC[C@H](N)CC3)C(=O)C(Cc3cc(Br)cc(Br)c3)(Cc3cc(Br)cc(Br)c3)C2=O)CC1.O=C(O)C(F)(F)F.O=C(O)C(F)(F)F | 16 µg/mL | 4 µg/mL | 2 µg/mL | 2 µg/mL | 2 µg/mL
2 | NCCCN1C(=O)N(CCCN)C(=O)C(Cc2ccc(C(F)(F)F)cc2)(Cc2ccc(C(F)(F)F)cc2)C1=O.O=C(O)C(F)(F)F.O=C(O)C(F)(F)F | > 393 µg/mL | 128 µg/mL | 64 µg/mL | 64 µg/mL | 16 µg/mL
3 | NCCCN1C(=O)N(CCCN)C(=O)C(Cc2ccc(Br)c3ccccc23)(Cc2ccc(Br)c3ccccc23)C1=O.O=C(O)C(F)(F)F.O=C(O)C(F)(F)F | 23 µg/mL | 4 µg/mL | 4 µg/mL | 2 µg/mL | 2 µg/mL
4 | N=C(N)NCCCCCCN1C(=O)N(CCCCCCNC(=N)N)C(=O)C(Cc2cc(Br)cc(Br)c2)(Cc2cc(Br)cc(Br)c2)C1=O.O=C(O)C(F)(F)F.O=C(O)C(F)(F)F | 57 µg/mL | 32 µg/mL | 4 µg/mL | 4 µg/mL | 4 µg/mL
5 | CCCCCCC1(Cc2cc(Br)cc(Br)c2)C(=O)N(CCCCN)C(=O)N(CCCCN)C1=O.O=C(O)C(F)(F)F.O=C(O)C(F)(F)F | 144 µg/mL | 16 µg/mL | 16 µg/mL | 4 µg/mL | 4 µg/mL
6 | N[C@H]1CC[C@@H](N2C(=O)N([C@H]3CC[C@@H](N)CC3)C(=O)C(Cc3cc(Br)cc(Br)c3)(Cc3cc(Br)cc(Br)c3)C2=O)CC1.O=C(O)C(F)(F)F.O=C(O)C(F)(F)F | 15 µg/mL | 8 µg/mL | 4 µg/mL | 4 µg/mL | 4 µg/mL
7 | N=C(N)NCCN1C(=O)N(CCNC(=N)N)C(=O)C(Cc2cc(Br)cc(Br)c2)(Cc2cc(Br)cc(Br)c2)C1=O.O=C(O)C(F)(F)F.O=C(O)C(F)(F)F | 164 µg/mL | 16 µg/mL | 4 µg/mL | 2 µg/mL | 2 µg/mL
8 | CCCCCCC1(CCCCCC)C(=O)N(CCCCN)C(=O)N(CCCCN)C1=O.O=C(O)C(F)(F)F.O=C(O)C(F)(F)F | > 333 µg/mL | 64 µg/mL | 32 µg/mL | 16 µg/mL | 8 µg/mL
9 | NCCCN1C(=O)N(CCCN)C(=O)C(Cc2ccc(C(F)(F)F)cc2)(Cc2cc(Br)cc(Br)c2)C1=O.O=C(O)C(F)(F)F.O=C(O)C(F)(F)F | > 438 µg/mL | 32 µg/mL | 16 µg/mL | 32 µg/mL | 8 µg/mL
10 | N[C@H]1C[C@H](N2C(=O)N([C@H]3C[C@H](N)C3)C(=O)C(Cc3cc(Br)cc(Br)c3)(Cc3cc(Br)cc(Br)c3)C2=O)C1.O=C(O)C(F)(F)F.O=C(O)C(F)(F)F | 93 µg/mL | 8 µg/mL | 4 µg/mL | 4 µg/mL | 4 µg/mL
11 | N=C(N)N[C@H]1C[C@@H](N2C(=O)N([C@H]3C[C@@H](NC(=N)N)C3)C(=O)C(Cc3cc(Br)cc(Br)c3)(Cc3cc(Br)cc(Br)c3)C2=O)C1.O=C(O)C(F)(F)F.O=C(O)C(F)(F)F | 75 µg/mL | 8 µg/mL | 4 µg/mL | 2 µg/mL | 2 µg/mL
12 | NCCCCN1C(=O)N(CCCCN)C(=O)C(Cc2cc(Br)cc(Br)c2)(Cc2ccc3ccccc3n2)C1=O.O=C(O)C(F)(F)F.O=C(O)C(F)(F)F | > 444 µg/mL | 256 µg/mL | 128 µg/mL | 32 µg/mL | 8 µg/mL
13 | CN(C)CCCCN1C(=O)N(CCCCN(C)C)C(=O)C(Cc2cc(Br)cc(Br)c2)(Cc2cc(Br)cc(Br)c2)C1=O.O=C(O)C(F)(F)F.O=C(O)C(F)(F)F | 157 µg/mL | 64 µg/mL | 8 µg/mL | 8 µg/mL | 4 µg/mL
14 | CCCCCCC1(CCCCCC)C(=O)N(CCCCNC(=N)N)C(=O)N(CCCCNC(=N)N)C1=O.O=C(O)C(F)(F)F.O=C(O)C(F)(F)F | 143 µg/mL | 16 µg/mL | 4 µg/mL | 2 µg/mL | 2 µg/mL
15 | N=C(N)NCCCCCN1C(=O)N(CCCCCNC(=N)N)C(=O)C(Cc2cc(Br)cc(Br)c2)(Cc2cc(Br)cc(Br)c2)C1=O.O=C(O)C(F)(F)F.O=C(O)C(F)(F)F | 29 µg/mL | 8 µg/mL | 4 µg/mL | 4 µg/mL | 4 µg/mL
16 | N=C(N)NCCCCN1C(=O)N(CCCCNC(=N)N)C(=O)C(Cc2c(Br)cc(Br)cc2Br)(Cc2c(Br)cc(Br)cc2Br)C1=O.O=C(O)C(F)(F)F.O=C(O)C(F)(F)F | 30 µg/mL | 4 µg/mL | 4 µg/mL | 2 µg/mL | 1 µg/mL
17 | CC(C)(C)c1ccc(CC2(Cc3cc(Br)cc(Br)c3)C(=O)N(CCCN)C(=O)N(CCCN)C2=O)cc1.O=C(O)C(F)(F)F.O=C(O)C(F)(F)F | 47 µg/mL | 8 µg/mL | 8 µg/mL | 4 µg/mL | 2 µg/mL

Row | SMILES | EC50 at 1 h [1] | MIC (Pseudomonas aeruginosa) | MIC (Escherichia coli) | MIC (Staphylococcus aureus) | MIC (Bacillus subtilis)
18 | NCCCCN1C(=O)N(CCCCN)C(=O)C(Cc2cc(Br)cc(Br)c2)(Cc2cc(C(F)(F)F)cc(C(F)(F)F)c2)C1=O.O=C(O)C(F)(F)F.O=C(O)C(F)(F)F | 93 µg/mL | 8 µg/mL | 8 µg/mL | 8 µg/mL | 2 µg/mL
19 | NCCCCCCN1C(=O)N(CCCCCCN)C(=O)C(Cc2cc(Br)cc(Br)c2)(Cc2cc(Br)cc(Br)c2)C1=O.O=C(O)C(F)(F)F.O=C(O)C(F)(F)F | 30 µg/mL | 16 µg/mL | 4 µg/mL | 4 µg/mL | 4 µg/mL
20 | N=C(N)NCCCCN1C(=O)N(CCCCNC(=N)N)C(=O)C(Cc2cc(Br)c(Br)cc2Br)(Cc2cc(Br)c(Br)cc2Br)C1=O.O=C(O)C(F)(F)F.O=C(O)C(F)(F)F | 32 µg/mL | 8 µg/mL | 4 µg/mL | 4 µg/mL | 4 µg/mL
21 | N=C(N)NCCCCN1C(=O)N(CCCCNC(=N)N)C(=O)C(Cc2cc(Br)cc(Br)c2)(Cc2cc(C(F)(F)F)cc(C(F)(F)F)c2)C1=O.O=C(O)C(F)(F)F.O=C(O)C(F)(F)F (configuration not stated) | 36 µg/mL | 4 µg/mL | 2 µg/mL | 2 µg/mL | 2 µg/mL
22 | CC(C)(C)c1ccc(CC2(Cc3cc(Br)cc(Br)c3)C(=O)N(CCCCN)C(=O)N(CCCCN)C2=O)cc1.O=C(O)C(F)(F)F.O=C(O)C(F)(F)F | 82 µg/mL | 8 µg/mL | 8 µg/mL | 4 µg/mL | 4 µg/mL
23 | N=C(N)NCCCCN1C(=O)N(CCCCNC(=N)N)C(=O)C(Cc2ccc(Br)c3ccccc23)(Cc2ccc(Br)c3ccccc23)C1=O.O=C(O)C(F)(F)F.O=C(O)C(F)(F)F | 36 µg/mL | 8 µg/mL | 4 µg/mL | 4 µg/mL | 4 µg/mL
24 | O=C(O)c1cn(C2CC2)c2cc(N3CCNCC3)c(F)cc2c1=O [CIPROFLOXACIN] | – | – | < 0.03 µg/mL | – | < 0.03 µg/mL
25 | NCCCCN1C(=O)N(CCCCN)C(=O)C(Cc2cc(Br)cc(Br)c2)(Cc2ccc(Br)c3ccccc23)C1=O.O=C(O)C(F)(F)F.O=C(O)C(F)(F)F | 47 µg/mL | 8 µg/mL | 4 µg/mL | 4 µg/mL | 4 µg/mL
26 | NCCCCN1C(=O)N(CCCCN)C(=O)C(Cc2cc(Br)c(Br)cc2Br)(Cc2cc(Br)c(Br)cc2Br)C1=O.O=C(O)C(F)(F)F.O=C(O)C(F)(F)F | 27 µg/mL | 8 µg/mL | 8 µg/mL | 4 µg/mL | 4 µg/mL
27 | NCCCCN1C(=O)N(CCCCN)C(=O)C(Cc2cc(Br)cc(Br)c2)(C2CCCC2)C1=O.O=C(O)C(F)(F)F.O=C(O)C(F)(F)F | > 407 µg/mL | 64 µg/mL | 64 µg/mL | 16 µg/mL | 8 µg/mL
28 | NCCCCN1C(=O)N(CCCCN)C(=O)C(Cc2ccc3cc(Br)ccc3n2)(Cc2ccc3cc(Br)ccc3n2)C1=O.O=C(O)C(F)(F)F.O=C(O)C(F)(F)F | > 469 µg/mL | 256 µg/mL | 256 µg/mL | 16 µg/mL | 4 µg/mL
29 | CNCCCCN1C(=O)N(CCCCNC)C(=O)C(Cc2cc(Br)cc(Br)c2)(Cc2cc(Br)cc(Br)c2)C1=O.O=C(O)C(F)(F)F.O=C(O)C(F)(F)F | 73 µg/mL | 16 µg/mL | 8 µg/mL | 8 µg/mL | 4 µg/mL
30 | N[C@H]1C[C@@H](N2C(=O)N([C@H]3C[C@@H](N)C3)C(=O)C(Cc3cc(Br)cc(Br)c3)(Cc3cc(Br)cc(Br)c3)C2=O)C1.O=C(O)C(F)(F)F.O=C(O)C(F)(F)F | 50 µg/mL | 8 µg/mL | 4 µg/mL | 8 µg/mL | 4 µg/mL
31 | N=C(N)NCCCCN1C(=O)N(CCCCNC(=N)N)C(=O)C(Cc2ccc3cc(Br)ccc3n2)(Cc2ccc3cc(Br)ccc3n2)C1=O.O=C(O)C(F)(F)F.O=C(O)C(F)(F)F | 461 µg/mL | 128 µg/mL | 16 µg/mL | 2 µg/mL | 4 µg/mL
32 | NCCCCN1C(=O)N(CCCCN)C(=O)C(Cc2ccc(Br)c3ccccc23)(Cc2ccc(Br)c3ccccc23)C1=O.O=C(O)C(F)(F)F.O=C(O)C(F)(F)F | 27 µg/mL | 4 µg/mL | 4 µg/mL | 2 µg/mL | 2 µg/mL
33 | NCCCN1C(=O)N(CCCN)C(=O)C(Cc2cc(Br)cc(Br)c2)(Cc2cc(Br)cc(Br)c2)C1=O.O=C(O)C(F)(F)F.O=C(O)C(F)(F)F | 99 µg/mL | 8 µg/mL | 8 µg/mL | 4 µg/mL | 4 µg/mL
34 | N=C(N)NCCCN1C(=O)N(CCCNC(=N)N)C(=O)C(Cc2ccc(C(F)(F)F)cc2)(Cc2cc(Br)cc(Br)c2)C1=O.O=C(O)C(F)(F)F.O=C(O)C(F)(F)F (configuration not stated) | > 480 µg/mL | 64 µg/mL | 16 µg/mL | 4 µg/mL | 4 µg/mL

— ChEMBL document CHEMBL5108036, “A concise SAR-analysis of antimicrobial cationic amphipathic barbiturates for an improved activity-toxicity profile” (Eur J Med Chem, 2022)
